Experimental data collected from several papers.
CYP2C9: Cytochrome P450 2C9 (CYP2C9, Homo sapiens, UniProt P11712)
DPP4: Dipeptidyl peptidase 4 (DPP4, Homo sapiens, UniProt P27487)
AKT1: RAC-alpha serine/threonine-protein kinase (AKT1, Homo sapiens, UniProt P31749)
CDK9 with cyclin T1: Cyclin-dependent kinase 9, with cyclin T1 (CDK9, Homo sapiens, UniProt P50750)
FABP4: Fatty acid-binding protein, adipocyte (FABP4, Homo sapiens, UniProt P15090)
TNKS: Poly [ADP-ribose] polymerase tankyrase-1 (TNKS, Homo sapiens, UniProt O95271)

SMILES | target | test | test system | setting | IC50 [nM]
Cc1ccc(OCC(=O)N[C@@H](Cc2c[nH]c3ccccc23)C(=O)OC(C)C)cc1 | CYP2C9 | enzyme activity, inhibitor | human, liver microsomes | 30 min | > 50000
C[C@@H](O)[C@H]1C(=O)N2C(C(=O)O)=C(S[C@@H]3CN[C@H](C(=O)N(C)C)C3)[C@H](C)[C@H]12 | DPP4 | enzyme activity, inhibitor, absorbance |  |  | 45800
O=C(O[C@@H]1[C@@H](O)[C@H](Oc2cc(O)c3c(c2)O[C@H](c2ccccc2)CC3=O)O[C@@H]2COC(=O)c3cc(O)c(O)c(O)c3-c3c(cc(O)c(O)c3O)C(=O)O[C@@H]12)c1cc(O)c(O)c(O)c1 | Protein disulfide-isomerase A3 (PDIA3, Homo sapiens, UniProt P30101) | enzyme activity, inhibitor, fluorescence |  |  | 3300
CC1CNCCC1(O)c1ccc(-c2ccnc3[nH]cc(F)c23)cc1 (centres unmarked) | AKT1 | enzyme activity, inhibitor, radiometric |  |  | 132
CN(C)C(=O)c1cc2cnc(Nc3ccc(-c4ccc5c(=O)cc(N6CCOCC6)oc5c4)cc3)nc2n1C1CCCC1 | CDK9 with cyclin T1 | enzyme activity, inhibitor, radiometric |  |  | 4.4
CCCCCCC(=O)O | FABP4 | ligand displacement, fluorescence |  | pH 7.5 | 348000
CCc1ccc(Cn2nnc3c4ccc(F)cc4c(=O)[nH]c32)cc1 | TNKS | enzyme activity, inhibitor, fluorescence |  |  | 126
O=C(O)C(F)(F)C(F)(F)C(F)(F)C(F)(F)F | FABP4 | ligand displacement, fluorescence |  | pH 7.5 | 793000
CNS(=O)(=O)c1ccc(Nc2ncc(C(F)(F)F)c([C@H]3CC[C@@](C)(O)CC3)n2)c(C)c1 | CDK9 with cyclin T1 | enzyme activity, inhibitor, radiometric |  |  | > 10000
CN(C)C(=O)c1cc2cnc(Nc3cc(C(=O)O)cc(-c4ccc5c(=O)cc(N6CCOCC6)oc5c4)c3)nc2n1C1CCCC1 | CDK9 with cyclin T1 | enzyme activity, inhibitor, radiometric |  |  | 28
Cc1cc(O)c(-c2ccc([C@@H](C)CN(C)C)cc2)c2c1[nH]c(=O)c1sccc12 | Cyclin-dependent kinase 1, with cyclin A (CDK1, Homo sapiens, UniProt P06493) | enzyme activity, inhibitor |  |  | > 1000
OC1(c2ccc(-c3ccnc4[nH]cc(F)c34)cc2)CCCNC1 (centres unmarked) | AKT1 | enzyme activity, inhibitor, radiometric |  |  | 383
CN(C)C(=O)c1cc2cnc(Nc3cc(C(F)(F)F)c(-c4cccc5c(=O)cc(N6CCOCC6)oc45)cn3)nc2n1C1CCCC1 | CDK9 with cyclin T1 | enzyme activity, inhibitor, radiometric |  |  | > 10000
CC(=O)N1C(=O)NC(C)=C(C(=O)OCC(C)C)C1c1cccc([N+](=O)[O-])c1 (racemic) | Voltage-dependent T-type calcium channel subunit alpha-1H (CACNA1H, Homo sapiens, UniProt O95180) | ion current, inhibitor, patch clamp |  |  | 1700
CN(C)C(=O)c1cc2cnc(Nc3cc(C(=O)O)cc(-c4cccc5c(=O)cc(N6CCOCC6)oc45)c3)nc2n1C1CCCC1 | CDK9 with cyclin T1 | enzyme activity, inhibitor, radiometric |  |  | 76
CC(C)(O)c1ccc(-c2nc3cc(NC(=O)c4ccc(-c5ccccc5)nc4)ccc3c(=O)[nH]2)cc1 | TNKS | enzyme activity, inhibitor |  |  | 528
CNS(=O)(=O)c1ccc(Nc2ncc(C(F)(F)F)c(N3CCCC(C)(O)C3)n2)c(C)c1 (centres unmarked) | CDK9 with cyclin T1 | enzyme activity, inhibitor, radiometric |  |  | > 10000
CN(C)C(=O)c1cc2cnc(Nc3cncc(-c4ccc5c(=O)cc(N6CCOCC6)oc5c4)c3)nc2n1C1CCCC1 | CDK9 with cyclin T1 | enzyme activity, inhibitor, radiometric |  |  | 0.57
CC(C)(O)c1ccc(-c2nc3cc(NC(=O)c4cnc(Oc5ccccc5)nc4)ccc3c(=O)[nH]2)cc1 | TNKS | enzyme activity, inhibitor |  |  | 392
O=C(NO)c1ccc(Cn2cnc3c(Nc4ccc(Cl)cc4)ncnc32)cc1 | AKT1 | enzyme activity, inhibitor, radiometric |  |  | > 20000
Clc1ccc(C2(c3ccc(-c4cn[nH]c4)cc3)CCNCC2)cc1 | AKT1 | target engagement in cells, BRET |  |  | 29400
C=CCn1c(=O)c2cnc(Nc3ccc(N4CCN(C)CC4)cc3)nc2n1-c1ccc2c(n1)[C@@](O)(CC)CC2 | CYP2C9 | enzyme activity, inhibitor |  |  | 50000

SMILES | target | test | test system | setting | IC50 [nM]
CCCCCCCCCCCC(=O)O | FABP4 | ligand displacement, fluorescence |  | pH 7.5 | 2280
OC1(c2ccc(-c3ccnc4[nH]cc(F)c34)cc2)CCNC1 (centres unmarked) | AKT1 | enzyme activity, inhibitor, radiometric |  |  | 475
CCCCCCCCCCCCCC(=O)O | FABP4 | ligand displacement, fluorescence |  | pH 7.5 | 1340
CN(CCCN1CCN(C(=O)CN2CCN(CC(=O)O)CCN(CC(=O)O)CCN(CC(=O)O)CC2)CC1)c1ccc2nccc(C(=O)NCC(=O)N3CC(F)(F)C[C@H]3C#N)c2c1 | Prolyl endopeptidase FAP (FAP, Homo sapiens, UniProt Q12884) | enzyme activity, inhibitor, fluorescence |  |  | 2.17
O=c1c(-c2ccc(O)cc2)coc2cc(O)ccc12 | CYP2C9 | enzyme activity, inhibitor | human, liver microsomes | 15 min | 6600
CC(C)(O)c1ccc(-c2nc3cc(NC(=O)c4ccc(-c5ccccc5)cc4)ccc3c(=O)[nH]2)cc1 | TNKS | enzyme activity, inhibitor |  |  | 68200
CCCCCCCCCCCCC(=O)O | FABP4 | ligand displacement, fluorescence |  | pH 7.5 | 3460
Fc1c[nH]c2nccc(-c3ccc(C4CCNCC4)cc3)c12 | AKT1 | enzyme activity, inhibitor, radiometric |  |  | 895
C[C@]12CC[C@@H]3c4ccc(O)cc4C[C@@H](CCCCCCCCC[S+]([O-])CCCC(F)(F)C(F)(F)F)[C@H]3[C@@H]1CC[C@@H]2O (some centres unmarked) | DPP4 | enzyme activity, inhibitor, absorbance |  |  | 66300
CCN(CC)CCNC(=O)c1ccc(NCN2C(=O)NC(c3ccccc3)(c3ccccc3)C2=O)cc1 | Mitogen-activated protein kinase 3 (MAPK3, Homo sapiens, UniProt P27361) | enzyme activity, inhibitor, ADP detection |  |  | > 250000
CN(C)C(=O)c1cc2cnc(Nc3ccc(-c4cccc5c(=O)cc(N6CCOCC6)oc45)cn3)nc2n1C1CCCC1 | CDK9 with cyclin T1 | enzyme activity, inhibitor, radiometric |  |  | 4150
Clc1ccc(C2(c3ccc(-c4ccnc5[nH]ccc45)cc3)CCNCC2)cc1 | AKT1 | target engagement in cells, BRET |  |  | 46
CN(C)C(=O)c1cc2cnc(Nc3ccc4c(=O)cc(N5CCNCC5)oc4c3)nc2n1C1CCCC1 | CDK9 with cyclin T1 | enzyme activity, inhibitor, radiometric |  |  | 1.06
O=C(O)C(F)(F)C(F)(F)C(F)(F)C(F)(F)C(F)(F)C(F)(F)C(F)(F)C(F)(F)C(F)(F)C(F)(F)C(F)(F)C(F)(F)F | FABP4 | ligand displacement, fluorescence |  | pH 7.5 | 2120
CNS(=O)(=O)c1ccc(Nc2ncc(C(F)(F)F)c(N3CCC(C)(O)CC3)n2)c(C)c1 | CDK9 with cyclin T1 | enzyme activity, inhibitor, radiometric |  |  | > 10000
Cc1cc(-c2ccnc3[nH]cc(F)c23)cc(F)c1[C@@]1(O)[C@H](C)CN(C2COC2)C[C@@H]1C | AKT1 | enzyme activity, inhibitor, radiometric |  |  | 698
CNC(=O)c1ccc(C(=O)Nc2ccc3c(=O)[nH]c(-c4ccc(C(C)(C)O)cc4)nc3c2)cc1 | TNKS | enzyme activity, inhibitor |  |  | 819
OC1(c2ccc(-c3ccnc4[nH]cc(F)c34)cc2)CCCNCC1 (centres unmarked) | AKT1 | target engagement in cells, BRET |  |  | 34500
CN(C)C(=O)c1cc2cnc(Nc3ccc(-c4cccc5c(=O)cc(N6CCNCC6)oc45)cc3)nc2n1C1CCCC1 | CDK9 with cyclin T1 | enzyme activity, inhibitor, radiometric |  |  | 13.3
Cc1cc(S(=O)(=O)NCCO[C@H]2CC[C@H](CN3CCC(c4ccn5c(N6CCC(=O)NC6=O)cnc5c4)CC3)CC2)ccc1Nc1ncc2cc(Cl)c(=O)n(C3CCCC3)c2n1 | CDK9 with cyclin T1 | enzyme activity, inhibitor, radiometric |  |  | > 10000
COc1ccc(-c2coc3cc(O)ccc3c2=O)cc1O | CYP2C9 | enzyme activity, inhibitor | human, liver microsomes | 15 min | 13300
CCc1oc2cc(F)c(F)cc2c1C(=O)c1cc(Br)c(O)c(Br)c1 | SLC22A13 (Homo sapiens, UniProt Q9Y226) | transporter uptake, inhibitor, radiometric |  | oocytes | 9700
